Measurements published in ChEMBL document CHEMBL3352255, “Tailor-made fluorescent trilobolide to study its biological relevance” (J Med Chem, 2014).
Activity calls are given as the source filed them. The calls are words filed in the database; no cut-off is given here.

Key:
[1] = tested on: LNCaP; assay: Cytotoxicity against human LNCAP cells after 24 hrs by WST-1 assay; type: functional, cell-based
Summary of the method: (§1)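 Dark cytotoxicity (no light exposure) by WST-1 tetrazolium-to-formazan conversion reflecting metabolic activity; compounds tested at concentrations up to 50 μM for 24, 48 or 72 h; IC50 taken as concentration giving 50% inhibition of cell viability.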

[2] = tested on: LNCaP; assay: Cytotoxicity against human LNCAP cells after 48 hrs by WST-1 assay; type: functional, cell-based; summary of the method: as §1
[3] = tested on: LNCaP; assay: Cytotoxicity against human LNCAP cells after 72 hrs by WST-1 assay; type: functional, cell-based; summary of the method: as §1
[4] = Cytotoxicity against human PC3 cells after 24 hrs by WST-1 assay; type: functional, cell-based; conditions: PC-3, 24 h; summary of the method: as §1
[5] = Cytotoxicity against human PC3 cells after 48 hrs by WST-1 assay; type: functional, cell-based; conditions: PC-3, 48 h; summary of the method: as §1
[6] = Cytotoxicity against human PC3 cells after 72 hrs by WST-1 assay; type: functional, cell-based; conditions: PC-3, 72 h; summary of the method: as §1
[7] = tested on: C2C12; assay: Cytotoxicity against mouse C2C12 cells after 24 hrs by WST-1 assay; type: functional, cell-based; conditions: C2C12, 24 h; summary of the method: as §1
[8] = tested on: C2C12; assay: Cytotoxicity against mouse C2C12 cells after 48 hrs by WST-1 assay; type: functional, cell-based; conditions: C2C12, 48 h; summary of the method: as §1
[9] = tested on: C2C12; assay: Cytotoxicity against mouse C2C12 cells after 72 hrs by WST-1 assay; type: functional, cell-based; conditions: C2C12, 72 h; summary of the method: as §1
[10] = tested on: U2OS; assay: Cytotoxicity against human U2OS cells after 24 hrs by WST-1 assay; type: functional, cell-based; summary of the method: as §1
[11] = tested on: U2OS; assay: Cytotoxicity against human U2OS cells after 48 hrs by WST-1 assay; type: functional, cell-based; summary of the method: as §1
[12] = tested on: U2OS; assay: Cytotoxicity against human U2OS cells after 72 hrs by WST-1 assay; type: functional, cell-based; summary of the method: as §1
[13] = tested on: MCF7; assay: Cytotoxicity against human MCF7 cells after 24 hrs by WST-1 assay; type: functional, cell-based; conditions: MCF7, 24 h; summary of the method: as §1
[14] = tested on: MCF7; assay: Cytotoxicity against human MCF7 cells after 48 hrs by WST-1 assay; type: functional, cell-based; conditions: MCF7, 48 h; summary of the method: as §1
[15] = tested on: MCF7; assay: Cytotoxicity against human MCF7 cells after 72 hrs by WST-1 assay; type: functional, cell-based; conditions: MCF7, 72 h; summary of the method: as §1
[16] = Cytotoxicity against human MIAPaCa2 cells after 24 hrs by WST-1 assay; type: functional, cell-based; conditions: MIA PaCa-2, 24 h; summary of the method: as §1
[17] = Cytotoxicity against human MIAPaCa2 cells after 48 hrs by WST-1 assay; type: functional, cell-based; conditions: MIA PaCa-2, 48 h; summary of the method: as §1
[18] = Cytotoxicity against human MIAPaCa2 cells after 72 hrs by WST-1 assay; type: functional, cell-based; conditions: MIA PaCa-2, 72 h; summary of the method: as §1
[19] = tested on: HT-29; assay: Cytotoxicity against human HT-29 cells after 24 hrs by WST-1 assay; type: functional, cell-based; conditions: HT-29, 24 h; summary of the method: as §1
[20] = tested on: HT-29; assay: Cytotoxicity against human HT-29 cells after 48 hrs by WST-1 assay; type: functional, cell-based; conditions: HT-29, 48 h; summary of the method: as §1
[21] = tested on: HT-29; assay: Cytotoxicity against human HT-29 cells after 72 hrs by WST-1 assay; type: functional, cell-based; conditions: HT-29, 72 h; summary of the method: as §1
[22] = species on record: Rattus norvegicus; assay: Induction of LPS-induced NO production in rat peritoneal cells after 24 hrs using DAR-2 probe by fluorescence assay; type: functional, cell-based
[23] = species on record: Rattus norvegicus; assay: Induction of TNFalpha production in rat peritoneal cells at 0.01 to 40 uM after 24 hrs by ELISA; type: functional, cell-based
[24] = Cytotoxicity against rat peritoneal cells assessed as reduction in cell viability at 10 uM after 24 hrs by WST-1 assay; type: cell-based
[25] = tested on: PC-3; assay: Induction of LPS-induced NO production in human PC3 cells at 40 uM after 24 hrs using DAR-2 probe by fluorescence assay; type: functional, cell-based
Summary of the method: (§2)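 NO in living cells (PC-3, LNCaP, MCF-7, U-2 OS) was imaged by fluorescence microscopy with the NO-specific red-emitting probe DAR-2 after compound stimulation.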

[26] = tested on: LNCaP; assay: Induction of LPS-induced NO production in human LNCAP cells at 40 uM after 24 hrs using DAR-2 probe by fluorescence assay; type: functional, cell-based; summary of the method: as §2
[27] = tested on: MCF7; assay: Induction of LPS-induced NO production in human MCF7 cells at 40 uM after 24 hrs using DAR-2 probe by fluorescence assay; type: functional, cell-based; summary of the method: as §2
[28] = tested on: U2OS; assay: Induction of LPS-induced NO production in human U2OS cells at 40 uM after 24 hrs using DAR-2 probe by fluorescence assay; type: functional, cell-based; summary of the method: as §2
[29] = Cellular uptake in Endoplasmic reticulum of human U2OS cells at 1 uM after 1 hr by fluorescence microscopy; type: ADME, cell-based
Summary of the method: (§3)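 Live-cell fluorescence microscopy of cells exposed to Bodipy-labelled conjugates at 1 μM for 1 h. ER was co-stained with ER-Tracker Blue-White DPX (100 nM, 20 min) to check colocalisation. A Bodipy dye-only stain served as control.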

[30] = Cellular uptake in Endoplasmic reticulum of human PC3 cells at 1 uM after 1 hr by fluorescence microscopy; type: ADME, cell-based; conditions: pc-3, 1 h; summary of the method: as §3
[31] = Cellular uptake in Endoplasmic reticulum of human LNCAP cells at 1 uM after 1 hr by fluorescence microscopy; type: ADME, cell-based; summary of the method: as §3
[32] = Cellular uptake in Endoplasmic reticulum of human HeLa cells at 1 uM after 1 hr by fluorescence microscopy; type: ADME, cell-based; summary of the method: as §3
[33] = Cytotoxicity against rat peritoneal cells assessed as reduction in cell viability at 40 uM after 24 hrs by WST-1 assay; type: cell-based
[34] = tested on: U2OS; assay: Cellular uptake in human U2OS cells at 5 uM after 24 hrs by fluorescence microscopy; type: ADME, cell-based
Summary of the method: (§4)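 Live-cell fluorescence microscopy of Bodipy-labelled conjugates (green emission), 5 μM, uptake followed at 10, 20, 40 min and 1, 3, 5, 24 h. Cells stained with Bodipy dye alone served as control for dye-driven localization.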

[35] = Cellular uptake in human PC3 cells at 5 uM after 24 hrs by fluorescence microscopy; type: ADME, cell-based; conditions: pc-3, 24 h; summary of the method: as §4
[36] = tested on: LNCaP; assay: Cellular uptake in human LNCAP cells at 5 uM after 24 hrs by fluorescence microscopy; type: ADME, cell-based; summary of the method: as §4
[37] = tested on: MCF7; assay: Cellular uptake in human MCF7 cells at 5 uM after 24 hrs by fluorescence microscopy; type: ADME, cell-based; conditions: mcf7, 24 h
[38] = tested on: HeLa; assay: Cellular uptake in human HeLa cells at 5 uM after 24 hrs by fluorescence microscopy; type: ADME, cell-based; summary of the method: as §4
[39] = Cellular uptake in human MIAPaCa2 cells at 5 uM after 24 hrs by fluorescence microscopy; type: ADME, cell-based; conditions: mia paca-2, 24 h; summary of the method: as §4
[40] = tested on: A549; assay: Cellular uptake in human A549 cells at 5 uM after 24 hrs by fluorescence microscopy; type: ADME, cell-based; conditions: a549, 24 h; summary of the method: as §4
[41] = tested on: C2C12; assay: Cellular uptake in mouse C2C12 cells at 5 uM after 24 hrs by fluorescence microscopy; type: ADME, cell-based; conditions: c2c12, 24 h; summary of the method: as §4
[42] = Cellular uptake in HEK293T cells at 5 uM after 24 hrs by fluorescence microscopy; type: ADME, cell-based; conditions: human, hek-293t; summary of the method: as §4
[43] = Cytotoxicity against rat peritoneal cells assessed as reduction in cell viability at 40 uM after 24 hrs by WST-1 assay

Row | Compound | IC50 [1] [µM] | IC50 [2] [µM] | IC50 [3] [µM] | IC50 [4] [µM] | IC50 [5] [nM] | IC50 [6] [µM] | IC50 [7] [µM] | IC50 [8] [µM] | IC50 [9] [µM] | IC50 [10] [µM] | IC50 [11] [µM] | IC50 [12] [µM] | IC50 [13] [µM] | IC50 [14] [µM] | IC50 [15] [µM] | IC50 [16] [µM] | IC50 [17] [µM] | IC50 [18] [µM] | IC50 [19] [µM] | IC50 [20] [µM] | further results
1 | F[B-]1(F)n2cccc2C=C2C=CC=[N+]21 | > 50 | > 50 | > 50 | 1.5 | 3100 | 5.6 | > 50 | > 50 | > 50 | > 50 | > 50 | > 50 | > 50 | > 50 | > 50 | > 50 | > 50 | > 50 | > 50 | > 50 | IC50 [21]: > 50 µM; Activity [22]: inactive; Activity [23]: inactive
2 | C/C=C(/C)C(=O)O[C@@H]1C[C@H]2C(=C1C)[C@@H]1OC(=O)[C@@](C)(O)[C@@]1(O)[C@@H](OC(=O)[C@@H](C)CC)C[C@]2(C)OC(C)=O | 3.4 | 0.5 | 0.4 | 9.6 | 1300 | 0.5 | 4 | 1 | 0.3 | 12.5 | 0.2 | 0.7 | 0.2 | 2.5 | 2.1 | 17.4 | 6 | 1.5 | 41.4 | 9.8 | IC50 [21]: 9.5 µM; Activity [24]: 65%; Activity [25]: Active; Activity [26]: Active; Activity [27]: Active; Activity [28]: Active; Drug uptake [29]: Active; Drug uptake [30]: Active; Drug uptake [31]: Active; Drug uptake [32]: Active
3 | C/C=C(/C)C(=O)O[C@@H]1C[C@H]2C(=C1C)[C@@H]1OC(=O)[C@@](C)(O)[C@@]1(O)[C@@H](OC(=O)CCOCCOCCOCCOCCOCCOCCOCCOCCOCCOCCn1cc(COc3ccc(C4=C5C=CC=[N+]5[B-](F)(F)n5cccc54)cc3)nn1)C[C@]2(C)OC(C)=O | > 50 | > 50 | > 50 | > 50 | > 50000 | > 50 | > 50 | > 50 | > 50 | > 50 | > 50 | > 50 | > 50 | 48 | 47.3 | > 50 | 50 | 41.1 | > 50 | > 50 | IC50 [21]: > 50 µM; Activity [33]: Non-toxic; Activity [22]: Dose-dependent effect; Drug uptake [34]: Not Active; Drug uptake [35]: Not Active; Drug uptake [36]: Not Active; Drug uptake [37]: Not Active; Drug uptake [38]: Not Active; Drug uptake [39]: Not Active; Drug uptake [40]: Not Active; Drug uptake [41]: Not Active; Drug uptake [42]: Not Active; Activity [43]: Non-toxic
4 | C/C=C(/C)C(=O)O[C@@H]1C[C@H]2C(=C1C)[C@@H]1OC(=O)[C@@](C)(O)[C@@]1(O)[C@@H](OC(=O)Cn1cc(COc3ccc(C4=C5C=CC=[N+]5[B-](F)(F)n5cccc54)cc3)nn1)C[C@]2(C)OC(C)=O | > 50 | 3.5 | > 50 | 2.2 | 2900 | 3.2 | > 50 | > 50 | > 50 | > 50 | > 50 | > 50 | > 50 | > 50 | > 50 | > 50 | > 50 | > 50 | > 50 | > 50 | IC50 [21]: > 50 µM; Activity [33]: Non-toxic; Activity [22]: Dose-dependent effect; Drug uptake [34]: Not Active; Drug uptake [35]: Not Active; Drug uptake [36]: Not Active; Drug uptake [37]: Not Active; Drug uptake [38]: Not Active; Drug uptake [39]: Not Active; Drug uptake [40]: Not Active; Drug uptake [41]: Not Active; Drug uptake [42]: Not Active; Activity [43]: Non-toxic
5 | C/C=C(/C)C(=O)O[C@@H]1C[C@H]2C(=C1C)[C@@H]1OC(=O)[C@@](C)(O)[C@@]1(O)[C@@H](OC(=O)CCOCCOCCOCCOCCn1cc(COCCOCCOCCOCCNC(=O)CCOCCOCCOCCOCCn3cc(COc4ccc(C5=C6C=CC=[N+]6[B-](F)(F)n6cccc65)cc4)nn3)nn1)C[C@]2(C)OC(C)=O | > 50 | > 50 | > 50 | > 50 | > 50000 | > 50 | > 50 | > 50 | > 50 | > 50 | > 50 | > 50 | > 50 | > 50 | > 50 | > 50 | > 50 | > 50 | > 50 | > 50 | IC50 [21]: > 50 µM; Activity [33]: Non-toxic; Activity [22]: Dose-dependent effect; Drug uptake [34]: Not Active; Drug uptake [35]: Not Active; Drug uptake [36]: Not Active; Drug uptake [37]: Not Active; Drug uptake [38]: Not Active; Drug uptake [39]: Not Active; Drug uptake [40]: Not Active; Drug uptake [41]: Not Active; Drug uptake [42]: Not Active; Activity [43]: Non-toxic
